Legend:
[1] = target: G protein-coupled receptor kinase 6 (Homo sapiens) (UniProt P43250); assay: Inhibition of recombinant full length GST-tagged human GRK6 expressed in baculovirus expression system at 1 uM by FRET relative to control
Procedure, shortened: (§1)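 Single-concentration screen at 1 μM in Life Technologies SelectScreen, across a 220-kinase panel. Z′-LYTE format measures phosphorylation of a labeled peptide by FRET. Results are reported as percent inhibition.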

[2] = target: 3-phosphoinositide-dependent protein kinase 1 (Homo sapiens) (UniProt O15530); assay: Inhibition of recombinant full length His-tagged human PDK1 expressed in baculovirus expression system at 1 uM by FRET assay relative to control
[3] = target: T1, Mitogen-activated protein kinase kinase kinase 12 (Homo sapiens, UniProt Q12852); assay: Binding affinity to full length wild type human DLK (M1 to P859 residues) expressed in mammalian cells by KINOMEscan assay; type: cell-based
T1 sequence (Q12852 whole entry): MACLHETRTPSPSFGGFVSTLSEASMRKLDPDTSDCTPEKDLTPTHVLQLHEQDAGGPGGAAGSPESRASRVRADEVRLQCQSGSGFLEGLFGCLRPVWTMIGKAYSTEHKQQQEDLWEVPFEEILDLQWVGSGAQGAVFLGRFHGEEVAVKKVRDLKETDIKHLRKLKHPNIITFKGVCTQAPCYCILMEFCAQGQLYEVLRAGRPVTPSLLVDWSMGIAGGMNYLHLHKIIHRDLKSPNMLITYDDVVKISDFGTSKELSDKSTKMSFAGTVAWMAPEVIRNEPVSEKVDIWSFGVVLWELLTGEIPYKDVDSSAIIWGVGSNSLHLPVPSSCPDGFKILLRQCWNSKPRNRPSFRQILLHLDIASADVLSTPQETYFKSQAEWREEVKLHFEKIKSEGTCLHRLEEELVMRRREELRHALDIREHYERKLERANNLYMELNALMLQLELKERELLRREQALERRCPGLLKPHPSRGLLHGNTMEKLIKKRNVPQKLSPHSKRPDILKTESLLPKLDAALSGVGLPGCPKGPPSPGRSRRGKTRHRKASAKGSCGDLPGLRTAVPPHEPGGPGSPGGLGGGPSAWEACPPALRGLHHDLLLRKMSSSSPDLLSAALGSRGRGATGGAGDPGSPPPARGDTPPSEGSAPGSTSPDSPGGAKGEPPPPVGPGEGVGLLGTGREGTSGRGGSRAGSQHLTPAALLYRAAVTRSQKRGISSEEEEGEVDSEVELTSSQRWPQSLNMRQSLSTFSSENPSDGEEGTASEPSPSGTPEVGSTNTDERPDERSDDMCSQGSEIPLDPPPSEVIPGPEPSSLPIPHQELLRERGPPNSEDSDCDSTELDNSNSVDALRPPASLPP
Procedure, shortened: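 Binding measured in an outsourced KINOMEscan profiling service, run alongside the homologous kinase LZK; the value is reported as a dissociation constant (Kd).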

[4] = target: Serine/threonine-protein kinase N1 (Homo sapiens) (UniProt Q16512); assay: Inhibition of full length recombinant GST-tagged human PRK1 expressed in baculovirus expression system at 1 uM by FRET assay relative to control
[5] = target: Sodium-dependent serotonin transporter (Homo sapiens) (UniProt P31645); assay: Binding affinity to 5HT transporter (unknown origin) at 10 uM relative to control
Procedure, shortened: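 Broad radioligand-binding and enzyme screening panel covering 42 targets (biogenic amine and neuropeptide receptors, ion channels, neurotransmitter transporters, acetylcholinesterase). Single test concentration of 10 μM. Results expressed as binding relative to control, with a hit defined as >50% of control.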

[6] = target: Serine/threonine-protein kinase 33 (Homo sapiens) (UniProt Q9BYT3); assay: Inhibition of recombinant full length His-tagged human STK33 expressed in baculovirus expression system at 1 uM by FRET assay relative to control
[7] = target: Serine/threonine-protein kinase Nek4 (Homo sapiens) (UniProt P51957); assay: Inhibition of recombinant full length GST-tagged human NEK4 expressed in baculovirus expression system at 1 uM by FRET assay relative to control; procedure, shortened: as §1
[8] = target: STE20-like serine/threonine-protein kinase (Homo sapiens) (UniProt Q9H2G2); assay: Inhibition of recombinant full length GST-tagged human SLK expressed in baculovirus expression system at 1 uM by FRET assay relative to control; procedure, shortened: as §1
[9] = target: Tyrosine-protein kinase Lck (Homo sapiens) (UniProt P06239); assay: Inhibition of recombinant full length His-tagged human Lck expressed in baculovirus at 1 uM by FRET assay relative to control
[10] = target: Serine/threonine-protein kinase D1 (Homo sapiens) (UniProt Q15139); assay: Inhibition of PKD1 (unknown origin) at 1 uM by FRET assay relative to control
[11] = target: Mitogen-activated protein kinase kinase kinase 13 (Homo sapiens, UniProt O43283); assay: Binding affinity to full length wild type human LZK (M1 to W966 residues) expressed in mammalian cells by KINOMEscan assay; type: cell-based
[12] = target: Death-associated protein kinase 3 (Homo sapiens) (UniProt O43293); assay: Inhibition of recombinant full length GST-tagged human ZIPK expressed in baculovirus expression system at 1 uM by FRET assay relative to control
[13] = target: Activated CDC42 kinase 1 (Homo sapiens) (UniProt Q07912); assay: Inhibition of recombinant GST-tagged human TNK2 catalytic/cytoplasmic domain (110 to 476 residues) expressed in baculovirus expression system at 1 uM by FRET assay relative to control
Procedure, shortened: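 Single-point screen at 1 μM compound in a 220-kinase panel run by Life Technologies (SelectScreen). Z′-LYTE format: phosphorylation of a labeled peptide substrate read by FRET. Values are reported as percent inhibition.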

[14] = target: T1, Mitogen-activated protein kinase kinase kinase 12; assay: Inhibition of doxycycline inducible human DLK transfected in HEK293 cells assessed as JNK phosphorylation after […] by Hoechst-33342 staining-based assay; type: cell-based
[15] = target: Mitogen-activated protein kinase kinase kinase 2 (Homo sapiens) (UniProt Q9Y2U5); assay: Inhibition of recombinant full length GST-tagged human MEKK2 expressed in baculovirus expression system at 1 uM by FRET assay relative to control
Procedure, shortened: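 Part of a 220-kinase panel run at a single concentration of 1 μM. Z′-LYTE format: phosphorylation of a labelled peptide read by FRET. Values reported as percent inhibition.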

[16] = target: Protein kinase C zeta type (Homo sapiens) (UniProt Q05513); assay: Inhibition of PKCzeta (unknown origin) at 1 uM by FRET assay relative to control
[17] = target: Interleukin-1 receptor-associated kinase 4 (Homo sapiens) (UniProt Q9NWZ3); assay: Inhibition of recombinant full length His-tagged human IRAK4 expressed in baculovirus expression system at 1 uM by FRET relative to control
[18] = target: Serine/threonine-protein kinase PAK 1 (Homo sapiens) (UniProt Q13153); assay: Inhibition of recombinant full length GST-tagged human PAK1 expressed in baculovirus expression system at 1 uM by FRET assay relative to control
Ephrin type-A receptor 7 = Ephrin type-A receptor 7 (Homo sapiens, UniProt Q15375); assay: Inhibition of recombinant GST-tagged human EphA7 cytoplasmic domain expressed in baculovirus expression system by FRET assay

Sequence of 3-phosphoinositide-dependent protein kinase 1 (Homo sapiens) (O15530 whole entry, the tested form may be a part): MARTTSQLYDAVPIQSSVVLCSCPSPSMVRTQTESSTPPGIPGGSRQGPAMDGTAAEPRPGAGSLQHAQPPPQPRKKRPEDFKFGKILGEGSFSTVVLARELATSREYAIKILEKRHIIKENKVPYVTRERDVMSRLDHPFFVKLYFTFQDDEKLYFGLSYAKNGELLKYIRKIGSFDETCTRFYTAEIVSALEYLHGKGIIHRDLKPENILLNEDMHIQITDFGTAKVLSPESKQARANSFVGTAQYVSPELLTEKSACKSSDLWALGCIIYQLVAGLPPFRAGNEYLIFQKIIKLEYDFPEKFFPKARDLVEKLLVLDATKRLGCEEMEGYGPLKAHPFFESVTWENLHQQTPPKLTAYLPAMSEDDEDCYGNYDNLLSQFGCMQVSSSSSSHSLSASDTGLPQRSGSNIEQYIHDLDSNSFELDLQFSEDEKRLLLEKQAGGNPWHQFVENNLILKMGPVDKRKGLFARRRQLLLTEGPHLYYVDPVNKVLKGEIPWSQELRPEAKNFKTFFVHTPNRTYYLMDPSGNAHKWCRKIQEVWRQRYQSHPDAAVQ
Sequence of Interleukin-1 receptor-associated kinase 4 (Homo sapiens) (Q9NWZ3 whole entry): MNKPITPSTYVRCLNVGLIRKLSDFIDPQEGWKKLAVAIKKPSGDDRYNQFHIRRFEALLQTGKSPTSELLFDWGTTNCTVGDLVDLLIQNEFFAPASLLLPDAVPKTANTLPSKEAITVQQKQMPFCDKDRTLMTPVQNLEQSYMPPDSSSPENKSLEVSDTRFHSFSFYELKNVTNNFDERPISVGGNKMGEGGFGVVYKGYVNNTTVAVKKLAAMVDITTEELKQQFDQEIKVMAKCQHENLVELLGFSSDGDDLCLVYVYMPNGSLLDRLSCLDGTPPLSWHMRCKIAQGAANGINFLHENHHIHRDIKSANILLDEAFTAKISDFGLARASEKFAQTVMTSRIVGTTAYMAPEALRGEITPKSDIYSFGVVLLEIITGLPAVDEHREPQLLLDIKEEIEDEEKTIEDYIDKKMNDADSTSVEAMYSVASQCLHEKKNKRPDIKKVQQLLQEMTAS
Sequence of Tyrosine-protein kinase Lck (Homo sapiens) (P06239 2-509 limits assumed): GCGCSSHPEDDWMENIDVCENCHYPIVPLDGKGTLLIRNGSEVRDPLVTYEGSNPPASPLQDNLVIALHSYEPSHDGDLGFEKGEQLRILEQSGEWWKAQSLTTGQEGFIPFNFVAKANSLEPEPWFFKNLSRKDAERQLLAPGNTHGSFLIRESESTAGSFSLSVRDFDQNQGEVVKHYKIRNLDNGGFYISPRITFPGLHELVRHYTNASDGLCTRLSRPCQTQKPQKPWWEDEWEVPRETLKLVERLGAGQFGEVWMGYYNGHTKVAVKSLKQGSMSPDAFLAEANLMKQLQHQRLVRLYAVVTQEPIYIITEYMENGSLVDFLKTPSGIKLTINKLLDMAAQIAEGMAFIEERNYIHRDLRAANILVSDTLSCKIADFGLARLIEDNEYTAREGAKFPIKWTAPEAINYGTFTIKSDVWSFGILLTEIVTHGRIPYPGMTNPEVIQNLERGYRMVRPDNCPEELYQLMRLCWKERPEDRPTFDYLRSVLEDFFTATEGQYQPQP
Sequence of Activated CDC42 kinase 1 (Homo sapiens) (Q07912 whole entry, looked up, the tested form may be a part): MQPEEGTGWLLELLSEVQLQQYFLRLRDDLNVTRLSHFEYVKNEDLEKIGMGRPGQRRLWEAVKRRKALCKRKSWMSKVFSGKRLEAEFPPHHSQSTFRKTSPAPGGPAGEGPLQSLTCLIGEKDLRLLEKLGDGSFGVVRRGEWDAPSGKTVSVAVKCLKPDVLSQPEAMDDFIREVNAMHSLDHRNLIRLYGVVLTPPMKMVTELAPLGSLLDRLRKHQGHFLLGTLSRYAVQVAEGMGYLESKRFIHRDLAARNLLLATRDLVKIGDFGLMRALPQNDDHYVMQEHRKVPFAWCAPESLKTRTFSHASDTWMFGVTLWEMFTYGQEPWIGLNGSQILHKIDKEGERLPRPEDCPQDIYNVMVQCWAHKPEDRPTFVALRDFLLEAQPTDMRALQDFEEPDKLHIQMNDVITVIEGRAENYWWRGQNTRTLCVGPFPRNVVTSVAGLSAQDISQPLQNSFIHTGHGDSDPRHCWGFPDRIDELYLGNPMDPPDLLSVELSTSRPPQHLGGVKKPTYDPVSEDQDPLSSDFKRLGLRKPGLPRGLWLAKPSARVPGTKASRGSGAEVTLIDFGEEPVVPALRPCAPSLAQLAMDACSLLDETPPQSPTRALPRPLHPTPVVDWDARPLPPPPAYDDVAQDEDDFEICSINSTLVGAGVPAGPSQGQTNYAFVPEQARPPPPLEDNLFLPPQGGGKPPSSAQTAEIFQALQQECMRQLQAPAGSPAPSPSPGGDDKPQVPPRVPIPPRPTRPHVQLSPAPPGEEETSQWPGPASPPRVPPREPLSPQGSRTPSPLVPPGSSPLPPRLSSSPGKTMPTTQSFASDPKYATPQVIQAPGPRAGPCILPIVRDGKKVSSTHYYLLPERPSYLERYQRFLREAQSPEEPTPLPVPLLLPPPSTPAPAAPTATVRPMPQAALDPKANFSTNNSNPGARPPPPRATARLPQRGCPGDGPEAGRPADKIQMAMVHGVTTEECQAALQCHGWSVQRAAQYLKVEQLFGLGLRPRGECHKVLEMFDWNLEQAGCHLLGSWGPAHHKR
Sequence of STE20-like serine/threonine-protein kinase (Homo sapiens) (Q9H2G2 whole entry, looked up): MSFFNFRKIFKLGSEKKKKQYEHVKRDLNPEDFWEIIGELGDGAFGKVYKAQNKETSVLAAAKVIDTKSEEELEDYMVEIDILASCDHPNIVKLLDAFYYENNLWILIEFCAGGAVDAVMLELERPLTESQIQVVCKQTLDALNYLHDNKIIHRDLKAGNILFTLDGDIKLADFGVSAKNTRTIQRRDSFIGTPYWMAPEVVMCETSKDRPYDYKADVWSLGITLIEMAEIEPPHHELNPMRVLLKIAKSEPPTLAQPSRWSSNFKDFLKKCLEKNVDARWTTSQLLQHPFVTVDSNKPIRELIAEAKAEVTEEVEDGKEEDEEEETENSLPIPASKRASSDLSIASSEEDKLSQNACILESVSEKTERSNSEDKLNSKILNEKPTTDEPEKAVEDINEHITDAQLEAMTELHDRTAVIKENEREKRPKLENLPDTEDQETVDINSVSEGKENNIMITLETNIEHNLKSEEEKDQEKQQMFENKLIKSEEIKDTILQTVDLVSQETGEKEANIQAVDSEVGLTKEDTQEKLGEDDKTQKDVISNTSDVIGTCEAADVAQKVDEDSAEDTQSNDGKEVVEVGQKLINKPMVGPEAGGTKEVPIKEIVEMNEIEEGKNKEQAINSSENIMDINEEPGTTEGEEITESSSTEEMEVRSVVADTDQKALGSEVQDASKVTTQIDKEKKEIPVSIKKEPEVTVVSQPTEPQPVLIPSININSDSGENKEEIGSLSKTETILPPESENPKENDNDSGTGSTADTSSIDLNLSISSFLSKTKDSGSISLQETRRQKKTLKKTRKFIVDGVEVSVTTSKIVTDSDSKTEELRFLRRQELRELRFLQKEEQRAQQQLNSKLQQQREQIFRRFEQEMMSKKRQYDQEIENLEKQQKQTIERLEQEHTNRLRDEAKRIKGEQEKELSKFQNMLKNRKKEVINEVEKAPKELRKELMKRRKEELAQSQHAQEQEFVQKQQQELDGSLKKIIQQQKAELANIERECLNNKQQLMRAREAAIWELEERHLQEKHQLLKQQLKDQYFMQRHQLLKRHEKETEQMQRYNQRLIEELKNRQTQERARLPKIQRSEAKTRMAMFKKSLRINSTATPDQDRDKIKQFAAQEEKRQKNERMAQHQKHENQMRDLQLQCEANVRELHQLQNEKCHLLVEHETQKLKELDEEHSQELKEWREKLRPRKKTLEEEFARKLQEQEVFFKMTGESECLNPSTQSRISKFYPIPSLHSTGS
Sequence of Serine/threonine-protein kinase N1 (Homo sapiens) (Q16512 2-942 limits assumed): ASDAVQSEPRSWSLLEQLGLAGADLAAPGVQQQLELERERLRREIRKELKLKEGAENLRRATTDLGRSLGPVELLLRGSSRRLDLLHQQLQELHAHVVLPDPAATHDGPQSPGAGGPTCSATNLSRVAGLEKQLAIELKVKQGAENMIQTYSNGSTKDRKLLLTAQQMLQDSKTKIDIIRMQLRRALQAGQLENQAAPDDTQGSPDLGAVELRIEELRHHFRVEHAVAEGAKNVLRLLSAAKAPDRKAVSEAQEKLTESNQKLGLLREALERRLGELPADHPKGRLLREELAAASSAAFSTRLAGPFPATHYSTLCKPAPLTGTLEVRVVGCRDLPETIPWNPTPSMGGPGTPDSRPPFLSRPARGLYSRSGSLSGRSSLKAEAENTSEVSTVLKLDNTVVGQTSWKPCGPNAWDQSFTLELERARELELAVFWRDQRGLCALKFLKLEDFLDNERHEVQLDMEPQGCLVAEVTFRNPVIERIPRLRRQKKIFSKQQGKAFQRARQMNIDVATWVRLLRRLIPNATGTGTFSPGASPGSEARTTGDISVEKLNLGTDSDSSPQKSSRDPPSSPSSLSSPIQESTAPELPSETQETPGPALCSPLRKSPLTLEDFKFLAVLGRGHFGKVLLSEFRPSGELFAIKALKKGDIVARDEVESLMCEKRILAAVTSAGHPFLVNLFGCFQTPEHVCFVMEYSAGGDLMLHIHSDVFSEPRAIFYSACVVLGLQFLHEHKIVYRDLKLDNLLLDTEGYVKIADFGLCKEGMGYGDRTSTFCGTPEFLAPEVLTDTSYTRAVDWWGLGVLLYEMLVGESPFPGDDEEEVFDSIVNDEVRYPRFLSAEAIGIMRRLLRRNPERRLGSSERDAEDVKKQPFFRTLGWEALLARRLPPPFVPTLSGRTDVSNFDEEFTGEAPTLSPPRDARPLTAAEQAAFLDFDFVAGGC

Structure (SMILES)	inhibition [1]	inhibition [2]	Kd [3]	inhibition [4]	Activity [5]	inhibition [6]	inhibition [7]	inhibition [8]	inhibition [9]	inhibition [10]	Kd [11]	inhibition [12]	inhibition [13]	IC50 [14]	inhibition [15]	inhibition [16]	inhibition [17]	inhibition [18]	IC50 (Ephrin type-A receptor 7)
CC(C)n1nc(-c2cnc(N)c(OC(F)(F)F)c2)cc1[C@H]1[C@@H]2CN(C3COC3)C[C@@H]21	2.5%	3.3%	0.011 µM	5.3%	> 50%	2.4%	0.1%	4.9%	7.5%	20%	0.46 µM	3.5%	1.3%	0.195 µM	0.5%	5.9%	-1.3%		
Nc1ncc(-c2cc([C@H]3[C@@H]4CN(C5COC5)C[C@@H]43)n(CC3CC3)n2)cc1C(F)(F)F	-4.2%	-2.7%	0.0051 µM	-8%	> 50%	2.8%	2.4%	4.8%	36.1%	10%	0.12 µM		0.3%	0.144 µM	4%		5.3%	0.7%	0.665 µM
